The text below walks through data of ChEMBL document CHEMBL1154004, “Relationships between the structures of flavanone derivatives and their effects in enhancing early growth response-1 gene expression” (2009).

Molecules are shown by their SMILES. Activity calls are given as the source filed them. The rule behind the calls is not given here.

For the first assay, the system named is HEK293. The experiment in a line: Increase in EGR1 mRNA expression in human HEK293 cells at 20 ug/mL after 6 to 12 hrs by dual-glo luciferase assay relative to control. It counts as functional.
Conditions: not given
Summed up:
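Egr-1 promoter reporter assay after transient transfection. Activity is the level with compound divided by the compound-free control level, with the control set at 1.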
On to `O=C1C[C@@H](c2ccc(O)c(O)c2)Oc2cc(O)cc(O)c21` [ERIODICTYOL], for which the “fold change (FC)” value worked out at 2.1.
For `O=C1C[C@@H](c2ccc(O)cc2)Oc2cc(O)cc(O)c21` [NARINGENIN], the “fold change (FC)” value amounted to 1.2.
For `O=C1CC(c2ccc(O)cc2)Oc2ccccc21` (centres undefined) [4'-HYDROXY-FLAVANONE], the “fold change (FC)” value was 1.4.
`COc1cc(O)c2c(c1)O[C@H](c1ccccc1)CC2=O` [PINOSTROBIN]: the “fold change (FC)” value is 1.6.
For the compound `Cc1ccc(C2CC(=O)c3cc(Cl)ccc3O2)cc1` (centres undefined), the “fold change (FC)” value came out at 0.8.
Regarding `COc1cc(O)c2c(c1)OC(c1ccc(O)cc1)CC2=O` (centres undefined), the “fold change (FC)” value is 0.4.
In the case of `COc1ccc2c(c1)OC(c1ccccc1)CC2=O` (centres undefined), the “fold change (FC)” value was 1.1.
On the same count and under the same terms, the result for `COc1cc([C@@H]2CC(=O)c3c(O)cc(O)cc3O2)ccc1O` [HOMOERIODICTYOL] reads 1.2; that for `O=C1C[C@@H](c2ccccc2)Oc2cc(O)cc(O)c21` [PINOCEMBRIN], 0.4; that for `O=C1CC(c2ccc(F)cc2)Oc2c(Cl)cccc21` (centres undefined), 2.4.
Consider `O=C1c2c(O)cc(O)cc2OC(c2ccc(O)c(O)c2)C1O` (centres undefined) [TAXIFOLIN], for which the “fold change (FC)” value amounted to 1.3.
As to `COc1ccc(C2CC(=O)c3c(OC)cc(OC)cc3O2)cc1` (centres undefined), the “fold change (FC)” value was found to be 0.7.
Still for that read-out and setting: to `COc1ccc([C@@H]2CC(=O)c3c(O)cc(O)cc3O2)cc1O` [HESPERETIN] belongs 2.4; to `COc1cc(C2CC(=O)c3ccccc3O2)ccc1O` (centres undefined), 5.1; to `O=C1CC(c2ccccc2O)Oc2ccc(O)cc21` (centres undefined), 1.2.
On to `COc1ccc(C2CC(=O)c3ccccc3O2)cc1OC` (centres undefined), for which the “fold change (FC)” value turned out to be 4.3.
Turning to `O=C1CC(c2cccc(O)c2)Oc2ccccc21` (centres undefined) [3'-HYDROXYFLAVANONE], the “fold change (FC)” value is recorded as 6.7.
The same measure, in the same setting: to `O=C1c2ccc(O)cc2OC(c2ccc(O)c(O)c2)C1O` (centres undefined) belongs 1.3; to `O=C1CC(c2ccccc2)Oc2ccccc21` (centres undefined) [FLAVANONE], 2.3; to `COc1cccc2c1C(=O)CC(c1ccccc1)O2` (centres undefined), 3.6.
For `COc1ccc2c(c1)C(=O)CC(c1ccccc1)O2` (centres undefined), the “fold change (FC)” value came out at 1.6.
Same read-out and setting: to `Cc1ccc(C2CC(=O)c3cccc(Cl)c3O2)cc1` (centres undefined) belongs 1.3; to `COc1ccc2c(c1)C(=O)CC(c1cccc(OC)c1OC)O2` (centres undefined), 3.9; to `COc1ccc(C2CC(=O)c3cc(Cl)ccc3O2)cc1OC` (centres undefined), 0.7.
`COc1cc(C2CC(=O)c3c(O)cc(O)cc3O2)cc(OC)c1OC` (centres undefined): the “fold change (FC)” value came out at 1.2.
Same read-out and setting: the result for `O=C1CC(c2ccccc2)Oc2cc(O)ccc21` (centres undefined) [7-HYDROXYFLAVANONE] reads 2.1; that for `COc1ccc(C2CC(=O)c3ccccc3O2)cc1` (centres undefined), 1.2; that for `COc1ccc(C2CC(=O)c3cc(OC)ccc3O2)c(OC)c1` (centres undefined), 1.5.
On to `COc1cccc(C2CC(=O)c3cc(OC)ccc3O2)c1` (centres undefined), for which the “fold change (FC)” value is given as 2.5.
Still for that read-out and setting: the result for `COc1ccc2c(c1)OC(c1cc(OC)c(OC)c(OC)c1)CC2=O` (centres undefined) reads 1; that for `O=C1CC(c2ccccc2)Oc2c(Cl)cccc21` (centres undefined), 1.7; that for `COc1cc(O)cc2c1C(=O)CC(c1ccccc1)O2` (centres undefined), 1.
The same measure, in the same setting: the result for `O=C1CC(c2ccccc2)Oc2ccc(O)cc21` (centres undefined) reads 1.3.
On to `COc1ccc2c(c1)C(=O)CC(c1ccc(OC)c(OC)c1)O2` (centres undefined), for which the “fold change (FC)” value came out at 0.7.
For the compound `O=C1CC(c2ccccc2O)Oc2ccccc21` (centres undefined) [2'-HYDROXY-FLAVANONE], the “fold change (FC)” value was 4.2.
The same measure, in the same setting: to `O=C1c2ccc(O)cc2O[C@@H](c2cc(O)c(O)c(O)c2)[C@@H]1O` [DIHYDROROBINETIN] belongs 0.7; to `COc1cc(OC)c2c(c1)OC(c1ccccc1)CC2=O` (centres undefined) [DIMETHYLPINOCEMBRIN], 1.9.

In the next assay the test system is HeLa. The experiment in a line: Increase in EGR1 mRNA expression in human HeLa cells after 1 hr by Western blotting. Conditions: in the assay text read “EGR1 protein expression” for “EGR1 mRNA expression”. The class given is functional, cell-based. Summed up: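 Human cervix carcinoma HeLa cells were left untreated or exposed to compound at 10, 20 or 40 for 1 h. Egr-1 protein level was then examined by Western blot.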
Regarding `O=C1CC(c2cccc(O)c2)Oc2ccccc21` (centres undefined) [3'-HYDROXYFLAVANONE], the outcome was Active.
Same read-out and setting: the result for `O=C1CC(c2ccccc2O)Oc2ccccc21` (centres undefined) [2'-HYDROXY-FLAVANONE] reads “Active”.
